According to ChEMBL document CHEMBL1833964, “Synthesis, structure-activity relationship and in vitro biological evaluation of N-arylethyl isoquinoline derivatives as Coxsackievirus B3 inhibitors” (Bioorg Med Chem Lett, 2011):

How the values were obtained:
Enterovirus A71 = test: Antiviral activity against Enterovirus 71 infected in african green monkey vero cells assessed as inhibition of viral replication by Reed-Muench analysis; assay type: functional, organism-based; details: Enterovirus A
Coxsackievirus B3 = test: Antiviral activity against Coxsackievirus B3 infected in african green monkey vero cells assessed as inhibition of viral replication by Reed-Muench analysis; assay type: functional, organism-based; details: Enterovirus B
In short: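 Vero monolayers infected with 100 TCID50 CVB3, then kept in maintenance medium (MEM plus 2% FBS) with or without test compound at various concentrations. Viral CPE was scored once the virus control reached 4+. The 50% inhibitory concentration came from Reed and Muench analysis. Three independent experiments.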

[1] = Cytotoxicity against african green monkey Vero cells infected with Enterovirus 71 assessed as growth inhibition after 48 hrs by Reed-Muench analysis; assay type: cell-based; details: chlorocebus sabaeus, read-out: TC50
In short: (§1)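 Vero cells plated at 2.5 × 10^4 per well and grown 24 h to a monolayer, then exposed to a range of test compound concentrations for 48 h at 37 °C. Cell damage was monitored as CPE, and TC50 came from Reed and Muench analysis. Each experiment was run three times.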

[2] = Cytotoxicity against african green monkey Vero cells infected with Coxsackievirus B3 assessed as growth inhibition after 48 hrs by Reed-Muench analysis; assay type: cell-based; details: chlorocebus sabaeus, read-out: TC50; in short: as §1
[3] = Selectivity index, ratio of TC50 for african green monkey vero cells to IC50 for Enterovirus 71; assay type: toxicity, cell-based; details: read-out: Selectivity Index
[4] = Selectivity index, ratio of TC50 for african green monkey vero cells to IC50 for Coxsackievirus B3; assay type: toxicity, cell-based; details: read-out: Selectivity Index
In short: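 Selectivity index is TC50 divided by IC50. TC50 is from 48 h CPE monitoring of compound-treated uninfected Vero monolayers. IC50 is from CPE scoring at 4+ virus control in Vero cells infected with 100 TCID50 CVB3 and kept in MEM with 2% FBS. Both values came from Reed and Muench analysis, in triplicate experiments.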

Molecule `Oc1ccc2cc[n+](CCc3ccccc3)cc2c1` has an IC50 (Enterovirus A71) of 152 µM, an IC50 (Coxsackievirus B3) of 25 µM and a CC50 at 48 h [1] of 534 µM. For the same molecule, the CC50 at 48 h [2] was 389 µM, the selectivity ratio [3] was 3.5 and the selectivity ratio [4] was 15.6.

In the case of `COc1ccc2cc[n+](CCc3ccccc3)cc2c1O`, the IC50 (Coxsackievirus B3) is reported as 91.1 µM, the CC50 at 48 h [2] is reported as 352 µM and the selectivity ratio [4] is reported as 3.9.

Molecule `COc1ccc2cc[n+](CCc3ccccc3C)cc2c1O` has an IC50 (Coxsackievirus B3) of over 337 µM and a CC50 at 48 h [2] of 584 µM.

With `COc1ccc(CC[n+]2ccc3ccc(OC)c(O)c3c2)cc1` the IC50 (Coxsackievirus B3) was over 107 µM and the CC50 at 48 h [2] was 464 µM.

`COc1ccc2cc[n+](CCc3ccccc3)cc2c1OC` showed an IC50 (Coxsackievirus B3) of 209 µM, a CC50 at 48 h [2] of 584 µM and a selectivity ratio [4] of 2.8.

`COc1cc2cc[n+](CCc3ccccc3)cc2cc1OC` showed an IC50 (Coxsackievirus B3) of over 337 µM and a CC50 at 48 h [2] of 1010 µM.

In the case of `COc1ccc2cc[n+](CCc3ccc(F)cc3)cc2c1OC`, the IC50 (Coxsackievirus B3) is reported as over 320 µM and the CC50 at 48 h [2] is reported as 1380 µM.

For `COc1ccc(CC[n+]2ccc3ccc(OC)c(OC)c3c2)cc1`, the IC50 (Coxsackievirus B3) was over 11.4 µM and the CC50 at 48 h [2] was 49.5 µM.

Work on `c1ccc(CC[n+]2ccc3ccc4c(c3c2)OCO4)cc1` yielded an IC50 (Enterovirus A71) of 91.1 µM, an IC50 (Coxsackievirus B3) of 30.4 µM and a CC50 at 48 h [1] of 820 µM. The CC50 at 48 h [2] was 815 µM, the selectivity ratio [3] was 9 and the selectivity ratio [4] was 26.8.

Molecule `Fc1ccc(CC[n+]2ccc3ccc4c(c3c2)OCO4)cc1` has an IC50 (Enterovirus A71) of 45.8 µM, an IC50 (Coxsackievirus B3) of over 335 µM and a CC50 at 48 h [1] of 420 µM. The CC50 at 48 h [2] was 581 µM and the selectivity ratio [3] was 9.2.

With `COc1cc2cc[n+](CCc3ccc(F)cc3)cc2cc1OC` the IC50 (Enterovirus A71) was 107 µM, the IC50 (Coxsackievirus B3) was over 320 µM and the CC50 at 48 h [1] was 864 µM. For the same molecule, the CC50 at 48 h [2] was 665 µM and the selectivity ratio [3] was 8.1.

`COc1cc2cc[n+](CCc3ccccc3F)cc2cc1OC` showed an IC50 (Coxsackievirus B3) of over 53.3 µM and a CC50 at 48 h [2] of 206 µM.

Work on `COc1cc2cc[n+](CCc3cccc(Cl)c3)cc2cc1OC` yielded an IC50 (Coxsackievirus B3) of over 33.9 µM and a CC50 at 48 h [2] of 131 µM.

Molecule `COc1cc2cc[n+](CCc3ccccc3C)cc2cc1OC` has an IC50 (Coxsackievirus B3) of over 323 µM and a CC50 at 48 h [2] of 970 µM.

`COc1cc2c[n+](CCc3ccccc3C)ccc2cc1O` gave an IC50 (Coxsackievirus B3) of 112 µM, a CC50 at 48 h [2] of 234 µM and a selectivity ratio [4] of 2.1.

For `COc1cc2c[n+](CCc3ccccc3F)ccc2cc1O`, the IC50 (Coxsackievirus B3) was over 111 µM and the CC50 at 48 h [2] was 333 µM.

Molecule `Oc1ccc2cc[n+](CCc3cccc(Cl)c3)cc2c1` has an IC50 (Coxsackievirus B3) of over 38.6 µM and a CC50 at 48 h [2] of 200 µM.

In the case of `Oc1ccc2cc[n+](CCc3ccc(F)cc3)cc2c1`, the IC50 (Coxsackievirus B3) is reported as over 336 µM and the CC50 at 48 h [2] is reported as 1100 µM.

Work on `Cc1ccccc1CC[n+]1ccc2ccc(O)cc2c1` yielded an IC50 (Coxsackievirus B3) of 371 µM, a CC50 at 48 h [2] of 772 µM and a selectivity ratio [4] of 2.1.

For `COc1ccccc1CC[n+]1ccc2ccc(O)cc2c1`, the IC50 (Coxsackievirus B3) was over 352 µM and the CC50 at 48 h [2] was 1060 µM.

For `COc1cc2c[n+](CCc3ccccc3)ccc2c(OC)c1OC`, the IC50 (Coxsackievirus B3) was over 927 µM and the CC50 at 48 h [2] was 2780 µM.

`COc1ccc(CC[n+]2ccc3c(OC)c(OC)c(OC)cc3c2)cc1` showed an IC50 (Coxsackievirus B3) of over 10.6 µM and a CC50 at 48 h [2] of 46 µM.

Molecule `NC(=O)c1ncn([C@@H]2O[C@H](CO)[C@@H](O)[C@H]2O)n1` [RIBAVIRIN] has an IC50 (Enterovirus A71) of 2120 µM and an IC50 (Coxsackievirus B3) of 910 µM.
